Reference: ChEMBL document CHEMBL1137710, “Synthesis and in vitro antitumor activity of new quinoxaline derivatives” (2009)

Key:
Type in all cases: functional
[1] = tested on: SNB-19; test: Growth inhibition of human SNB19 cells after 48 hrs by sulforhodamine B assay; details: SNB-19, 48 h
In short: (§1)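 Run in the NCI 60-human-tumour-cell-line panel, tested over a 5-log dose range. Dose–response curves gave three values per cell line, each as a log10 molar concentration: GI50 (50% inhibition of net cell growth), TGI (total inhibition of net growth) and LC50 (50% net cell death). The mean graph midpoint is the arithmetic mean over all lines, with insensitive lines entered at the highest concentration tested.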

[2] = Growth inhibition of human […] cells after 48 hrs by sulforhodamine B assay
In short: (§2)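 NCI 60-human-tumor-cell-line panel, with compounds tested over a 5-log dose range. Values are taken from dose-response curves as log10 molar concentrations: GI50 is 50% net growth inhibition, TGI is total growth inhibition, and LC50 is 50% net cell death.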

[3] = tested on: SK-MEL-28; test: Growth inhibition of human SK-MEL-28 cells after 48 hrs by sulforhodamine B assay; details: SK-MEL-28, 48 h; in short: as §2
[4] = tested on: A549; test: Growth inhibition of human A549 cells after 48 hrs by sulforhodamine B assay; details: A549, 48 h; in short: as §2
[5] = tested on: M14; test: Growth inhibition of human M14 cells after 48 hrs by sulforhodamine B assay; details: M14, 48 h; in short: as §2
[6] = tested on: OVCAR-8; test: Growth inhibition of human OVCAR8 cells after 48 hrs by sulforhodamine B assay; details: OVCAR-8, 48 h; in short: as §2
[7] = tested on: SF-268; test: Anticancer activity against human SF268 cells assessed as cell growth at 100 uM after 48 hrs by sulforhodamine B assay; details: SF-268, 48 h, read-out: Activity
[8] = tested on: IGROV-1; test: Growth inhibition of human IGROV1 cells after 48 hrs by sulforhodamine B assay; details: IGROV-1, 48 h; in short: as §2
[9] = tested on: HCT-116; test: Growth inhibition of human HCT116 cells after 48 hrs by sulforhodamine B assay; details: HCT-116, 48 h; in short: as §2
[10] = tested on: MCF7; test: Growth inhibition of human MCF7 cells after 48 hrs by sulforhodamine B assay; details: MCF7, 48 h; in short: as §2
[11] = tested on: U-251; test: Growth inhibition of human U251 cells after 48 hrs by sulforhodamine B assay; details: U-251, 48 h; in short: as §1
[12] = tested on: NCI-H460; test: Growth inhibition of human NCI-H460 cells after 48 hrs by sulforhodamine B assay; details: NCI-H460, 48 h; in short: as §2
[13] = tested on: RXF 393; test: Growth inhibition of human RXF393 cells after 48 hrs by sulforhodamine B assay; details: RXF 393, 48 h; in short: as §2
[14] = tested on: SK-MEL-5; test: Growth inhibition of human SK-MEL-5 cells after 48 hrs by sulforhodamine B assay; details: SK-MEL-5, 48 h; in short: as §2
[15] = tested on: SF-268; test: Growth inhibition of human SF268 cells after 48 hrs by sulforhodamine B assay; details: SF-268, 48 h; in short: as §2
[16] = tested on: NCI-H460; test: Anticancer activity against human NCI-H460 cells assessed as cell growth at 100 uM after 48 hrs by sulforhodamine B assay; details: NCI-H460, 48 h, read-out: Activity
[17] = tested on: NCI-H23; test: Growth inhibition of human NCI-H23 cells after 48 hrs by sulforhodamine B assay; details: NCI-H23, 48 h; in short: as §2
[18] = tested on: PC-3; test: Growth inhibition of human PC3 cells after 48 hrs by sulforhodamine B assay; details: PC-3, 48 h; in short: as §2
[19] = tested on: SW-620; test: Growth inhibition of human SW620 cells after 48 hrs by sulforhodamine B assay; details: SW-620, 48 h; in short: as §1
[20] = tested on: MDA-MB-231; test: Growth inhibition of human MDA-MB-231 cells after 48 hrs by sulforhodamine B assay; details: MDA-MB-231, 48 h; in short: as §2
[21] = tested on: OVCAR-4; test: Growth inhibition of human OVCAR4 cells after 48 hrs by sulforhodamine B assay; details: OVCAR-4, 48 h; in short: as §2
[22] = tested on: MDA-MB-435; test: Growth inhibition of human MDA-MB-435 cells after 48 hrs by sulforhodamine B assay; details: MDA-MB-435, 48 h; in short: as §2
[23] = tested on: UACC-257; test: Growth inhibition of human UACC257 cells after 48 hrs by sulforhodamine B assay; details: UACC-257, 48 h; in short: as §1
[24] = tested on: DU-145; test: Growth inhibition of human DU145 cells after 48 hrs by sulforhodamine B assay; details: DU-145, 48 h; in short: as §2
[25] = tested on: SF-295; test: Growth inhibition of human SF295 cells after 48 hrs by sulforhodamine B assay; details: SF-295, 48 h; in short: as §2
[26] = tested on: TK-10; test: Growth inhibition of human TK10 cells after 48 hrs by sulforhodamine B assay; details: TK-10, 48 h; in short: as §1
[27] = tested on: UACC-62; test: Growth inhibition of human UACC62 cells after 48 hrs by sulforhodamine B assay; details: UACC-62, 48 h; in short: as §1
[28] = tested on: MCF7; test: Anticancer activity against human MCF7 cells assessed as cell growth at 100 uM after 48 hrs by sulforhodamine B assay; details: MCF7, 48 h, read-out: Activity
[29] = tested on: COLO 205; test: Growth inhibition of human COLO205 cells after 48 hrs by sulforhodamine B assay; details: COLO 205, 48 h; in short: as §2
[30] = tested on: SK-OV-3; test: Growth inhibition of human SKOV3 cells after 48 hrs by sulforhodamine B assay; details: SK-OV-3, 48 h; in short: as §2
[31] = read-out: pLC50 (the source's name) (converted)

Compound: Nc1cc(N)c2nc(-c3ccccc3)c(Sc3ccc(F)cc3)nc2c1
- GI50 [1]: 20 µM
- LC50 [1]: 87.1 µM
- TGI ([1]; read-out: pTGI (converted)): 41.7 µM
- GI50 [2]: 28.2 µM
- LC50 [2]: > 100 µM
- TGI ([2]; read-out: pTGI (converted)): 81.3 µM
- GI50 [3]: 23.4 µM
- CC50 [3, 31]: > 100 µM
- TGI ([3]; read-out: pTGI (converted)): 53.7 µM
- GI50 [4]: 13.5 µM
- LC50 [4]: 70.8 µM
- TGI ([4]; read-out: pTGI (converted)): 30.9 µM
- GI50 [5]: 15.8 µM
- CC50 [5, 31]: 58.9 µM
- TGI ([5]; read-out: pTGI (converted)): 30.9 µM
- GI50 [6]: 16.6 µM
- CC50 [6, 31]: 72.4 µM
- TGI ([6]; read-out: pTGI (converted)): 34.7 µM
- growth at 100 µM [7]: 0%
- GI50 [8]: 25.1 µM
- CC50 [8, 31]: > 100 µM
- TGI ([8]; read-out: pTGI (converted)): > 100 µM
- GI50 [9]: 14.8 µM
- LC50 (concentration causing 50% net cell death) [9]: 55 µM
- TGI ([9]; read-out: pTGI (converted)): 28.2 µM
- GI50 [10]: 20 µM
- CC50 [10, 31]: > 100 µM
- TGI ([10]; read-out: pTGI (converted)): 63.1 µM
- GI50 [11]: 16.2 µM
- LC50 (50% net cell kill) [11]: 61.7 µM
- TGI ([11]; read-out: pTGI (converted)): 31.6 µM
- GI50 [12]: 21.9 µM
- LC50 (50% net cell kill) [12]: > 100 µM
- TGI ([12]; read-out: pTGI (converted)): 66.1 µM
- GI50 [13]: > 100 µM
- CC50 [13, 31]: > 100 µM
- TGI ([13]; read-out: pTGI (converted)): > 100 µM
- GI50 [14]: 15.5 µM
- CC50 [14, 31]: 70.8 µM
- TGI ([14]; read-out: pTGI (converted)): 33.1 µM
- GI50 [15]: 17.8 µM
- LC50 [15]: 85.1 µM
- TGI ([15]; read-out: pTGI (converted)): 38.9 µM
- growth at 100 µM [16]: 0%
- GI50 [17]: 19.1 µM
- LC50 (50% net cell kill concentration) [17]: 81.3 µM
- TGI ([17]; read-out: pTGI (converted)): 39.8 µM
- GI50 [18]: > 100 µM
- CC50 [18, 31]: > 100 µM
- TGI ([18]; read-out: pTGI (converted)): > 100 µM
- GI50 [19]: 22.9 µM
- CC50 [19, 31]: > 100 µM
- TGI ([19]; read-out: pTGI (converted)): 50.1 µM
- GI50 [20]: 17.4 µM
- CC50 [20, 31]: 83.2 µM
- TGI ([20]; read-out: pTGI (converted)): 38 µM
- GI50 [21]: 22.9 µM
- CC50 [21, 31]: > 100 µM
- TGI ([21]; read-out: pTGI (converted)): 56.2 µM
- GI50 [22]: 16.2 µM
- CC50 [22, 31]: 66.1 µM
- TGI ([22]; read-out: pTGI (converted)): 33.1 µM
- GI50 [23]: 16.6 µM
- CC50 [23, 31]: 60.3 µM
- TGI ([23]; read-out: pTGI (converted)): 31.6 µM
- GI50 [24]: > 100 µM
- CC50 [24, 31]: > 100 µM
- TGI ([24]; read-out: pTGI (converted)): > 100 µM
- GI50 [25]: 13.8 µM
- LC50 (50% net cell kill) [25]: 64.6 µM
- TGI ([25]; read-out: pTGI (converted)): 30.2 µM
- GI50 [26]: > 100 µM
- CC50 [26, 31]: > 100 µM
- TGI ([26]; read-out: pTGI (converted)): > 100 µM
- GI50 [27]: 16.6 µM
- CC50 [27, 31]: 60.3 µM
- TGI ([27]; read-out: pTGI (converted)): 31.6 µM
- growth at 100 µM [28]: 7%
- GI50 [29]: 21.9 µM
- LC50 (50% net cell kill) [29]: > 100 µM
- TGI ([29]; read-out: pTGI (converted)): 47.9 µM
- GI50 [30]: 15.8 µM
- CC50 [30, 31]: 63.1 µM
- TGI ([30]; read-out: pTGI (converted)): 31.6 µM
